# Assay results gathered from unrelated publications.
# Protocols differ between the studies behind these lines.
# Target: Serine/threonine-protein kinase ULK3 (ULK3, Homo sapiens, UniProt Q6PHR2)
# One construct used (Q6PHR2 1-472): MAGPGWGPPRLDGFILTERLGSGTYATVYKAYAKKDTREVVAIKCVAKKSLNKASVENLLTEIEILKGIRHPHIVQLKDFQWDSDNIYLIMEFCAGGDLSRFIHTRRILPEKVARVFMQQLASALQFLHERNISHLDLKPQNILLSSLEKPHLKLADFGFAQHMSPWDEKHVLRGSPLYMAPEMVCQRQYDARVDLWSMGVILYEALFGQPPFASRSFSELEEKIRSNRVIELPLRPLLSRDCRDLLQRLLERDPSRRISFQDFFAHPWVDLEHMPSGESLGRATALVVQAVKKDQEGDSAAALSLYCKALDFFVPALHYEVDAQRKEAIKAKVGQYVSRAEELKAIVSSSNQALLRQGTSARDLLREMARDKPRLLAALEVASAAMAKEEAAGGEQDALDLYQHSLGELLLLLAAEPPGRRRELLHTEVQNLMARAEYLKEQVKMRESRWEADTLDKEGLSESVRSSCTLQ
Structure (SMILES),assay,conditions,remaining binding [%]
CNC(=O)Nc1ccc2c(c1)[C@@]1(CC2)OC(=O)N(CC(=O)N(Cc2ccc(F)cc2)[C@@H](C)C(F)(F)F)C1=O,"cell-free assay, competition with immobilised ligand",1 µM,55
CN(c1nccc(-c2cnn3ncccc23)n1)C1CC1,binding,1 µM,100
COc1cnc(Nc2cccc(S(N)(=O)=O)c2)nc1N1CCN(c2ccccc2)C(=O)C1,"binding, competition with immobilised ligand",1 µM,45
N[C@@H]1CCN(c2nccc(-c3cnn4ncccc34)n2)C1,binding,1 µM,100
Cn1cc(Cl)c2c(Oc3c(F)cc(Nc4cc(Cl)nc(N)n4)cc3F)ccnc21,"cell-free assay, competition with immobilised ligand",0.1 µM,85
c1cnn2ncc(-c3ccnc(N4CCC45COC5)n3)c2c1,binding,1 µM,64
CNC(=O)[C@@H]1CC[C@@H](n2c(-c3ccc4cnccc4c3)nc3ccc(C(=O)NCc4cccc(C(N)=O)c4)cc32)C1,"binding, competition with immobilised ligand",1 µM,88
Cc1cnc(Nc2ccc(C(=O)N3CCC(N4CCCC4)CC3)cc2)nc1-c1cc2ccccc2s1,"binding, competition with immobilised ligand",1 µM,0.3
C[C@H](c1ccc(F)cc1)N(Cc1cccc(C(=O)O)c1)C(=O)c1cnc2ccccc2c1,"cell-free assay, competition with immobilised ligand",1 µM,82
CN(C)c1ncc(F)c(-c2cnn3ncccc23)n1,binding,1 µM,72
c1cncc(-c2cccc(Nc3nccc(NC4CCCCC4)n3)c2)c1,"binding, competition with immobilised ligand",10 µM,44
CN(C)c1nccc(-c2cnn3ncccc23)n1,binding,1 µM,77
O=C(c1ccc(Nc2nccc(-c3cc4ccccc4s3)n2)cc1)N1CCC(N2CCCC2)CC1,"binding, competition with immobilised ligand",1 µM,0.4
CS(=O)(=O)NCC[C@H](NC(=O)c1cncc2c1cnn2-c1ccc(F)cc1)c1ccnc(S(C)(=O)=O)c1,"cell-free assay, competition with immobilised ligand",1 µM,100
O=C(NCC1CCOCC1)c1n[nH]cc1NC(=O)c1c(F)cccc1F,"binding, competition with immobilised ligand",1 µM,85
O=C(NCc1ncc(C(F)(F)F)cc1Cl)c1ccc2c(c1)C1(CCS(=O)(=O)CC1)[C@@H](C1CC1)N2S(=O)(=O)c1ccc(F)cc1,"cell-free assay, competition with immobilised ligand",1 µM,69
Nc1ncc2c(n1)-c1c([nH]c3ccc(C#CC4CC4)cc13)CCCC2,"binding, competition with immobilised ligand",1 µM,86
O=C(NCCCN1CCOCC1)c1ccc(Nc2ncc(Cl)c(-c3ccc(Cl)s3)n2)cc1,"binding, competition with immobilised ligand",1 µM,6.5
O=C(Nc1ccc(Oc2ccc(F)cc2)cc1)N1CCc2ncccc2[C@H]1c1ccc(F)cc1,"cell-free assay, competition with immobilised ligand",1 µM,99
CN(C)c1nccc(-c2cnc3ncccn23)n1,binding,1 µM,75
